# Experimental data as given in ChEMBL document CHEMBL2407075, “Sulphonamido-quinoxalines: search for anticancer agent” (Eur J Med Chem, 2013).
# Tests used:
# Format in all cases: functional
# UACC-62 = assay: Growth inhibition of human UACC62 cells assessed as cell growth at 10^-6 M after 48 hrs by sulforhodamine B assay; conditions: UACC-62, 48 h, read-out: Activity
# CAKI-1 = assay: Growth inhibition of human CAKI-1 cells assessed as cell growth at 10^-6 M after 48 hrs by sulforhodamine B assay; conditions: CAKI-1, 48 h, read-out: Activity
# Procedure, shortened: (§1)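 Five-dose NCI-60 run (0.01, 0.1, 1, 10 and 100 µM, as 10-fold dilutions from a DMSO stock made at 400× the top final level). Cells were grown in RPMI 1640 with 5% FBS and 2 mM glutamine and plated for 24 h. They were then exposed for 48 h at 37 °C and 5% CO2. TCA fixation was followed by SRB staining with A515 read-out. Percent growth was taken relative to time-zero and control plates.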
# SNB-19 [1] = assay: Growth inhibition of human SNB19 cells assessed as cell growth at 10^-8 M after 48 hrs by sulforhodamine B assay; conditions: SNB-19, 48 h, read-out: Activity
# SK-MEL-28 [2] = assay: Growth inhibition of human SK-MEL-28 cells after 48 hrs by sulforhodamine B assay; conditions: SK-MEL-28, 48 h; for CC50: read-out: LC50 (the source's name)
# Procedure, shortened: (§2)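 Adherent cells in RPMI 1640 with 5% FBS and 2 mM L-glutamine were plated at 5000–40,000 cells/well and grown 24 h. Five concentrations (0.01–100 µM, DMSO stock) were added for 48 h at 37 °C. Cells were fixed with cold TCA (10% final) and stained with SRB, read at 515 nm. GI50 came from log concentration–growth curves against time-zero and control plates.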
# SK-MEL-28 [3] = assay: Growth inhibition of human SK-MEL-28 cells assessed as cell growth at 10^-6 M after 48 hrs by sulforhodamine B assay; conditions: SK-MEL-28, 48 h, read-out: Activity
# UO-31 [4] = assay: Growth inhibition of human UO31 cells assessed as cell growth at 10^-7 M after 48 hrs by sulforhodamine B assay; conditions: UO-31, 48 h, read-out: Activity
# HT-29 [5] = assay: Growth inhibition of human HT-29 cells assessed as cell growth at 10^-8 M after 48 hrs by sulforhodamine B assay; conditions: HT-29, 48 h, read-out: Activity
# Procedure, shortened: (§3)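 Five-dose screen at NCI. Cells in RPMI 1640 with 5% FBS and 2 mM L-glutamine, seeded at 5000–40,000 cells/well and grown 24 h at 37 °C, 5% CO2 before dosing, with time-zero plates TCA-fixed. Drug diluted from DMSO stock to 0.01, 0.1, 1, 10 and 100 µM final, 48 h. Cells fixed with cold TCA (10% final), stained with 0.4% SRB and read at 515 nm. Percent growth from Tz, control and test absorbances; GI50, TGI and LC50 from dose-response curves.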
# A498 = assay: Growth inhibition of human A498 cells assessed as cell growth at 10^-4 M after 48 hrs by sulforhodamine B assay; conditions: A498, 48 h, read-out: Activity; procedure, shortened: as §1
# SW-620 = assay: Growth inhibition of human SW620 cells after 48 hrs by sulforhodamine B assay; conditions: SW-620, 48 h; for CC50: read-out: LC50 (the source's name); procedure, shortened: as §2
# K562 [6] = assay: Growth inhibition of human K562 cells assessed as cell growth at 10^-6 M after 48 hrs by sulforhodamine B assay; conditions: K562, 48 h, read-out: Activity
# SF-268 = assay: Growth inhibition of human SF268 cells assessed as cell growth at 10^-6 M after 48 hrs by sulforhodamine B assay; conditions: SF-268, 48 h, read-out: Activity
# RPMI-8226 [7] = assay: Growth inhibition of human RPMI8226 cells assessed as cell growth at 10^-7 M after 48 hrs by sulforhodamine B assay; conditions: RPMI-8226, 48 h, read-out: Activity
# [8] = Growth inhibition of human Hs 578T cells assessed as cell growth at 10^-8 M after 48 hrs by sulforhodamine B assay; conditions: read-out: Activity; procedure, shortened: as §3
# HT-29 [9] = assay: Growth inhibition of human HT-29 cells assessed as cell growth at 10^-7 M after 48 hrs by sulforhodamine B assay; conditions: HT-29, 48 h, read-out: Activity; procedure, shortened: as §3
# OVCAR-4 = assay: Growth inhibition of human OVCAR4 cells assessed as cell growth at 10^-4 M after 48 hrs by sulforhodamine B assay; conditions: OVCAR-4, 48 h, read-out: Activity
# OVCAR-3 = assay: Growth inhibition of human OVCAR3 cells assessed as cell growth at 10^-4 M after 48 hrs by sulforhodamine B assay; conditions: OVCAR-3, 48 h, read-out: Activity
# UO-31 [10] = assay: Growth inhibition of human UO31 cells assessed as cell growth at 10^-6 M after 48 hrs by sulforhodamine B assay; conditions: UO-31, 48 h, read-out: Activity
# NCI-H23 = assay: Growth inhibition of human NCI-H23 cells assessed as cell growth at 10^-6 M after 48 hrs by sulforhodamine B assay; conditions: NCI-H23, 48 h, read-out: Activity
# SNB-19 [11] = assay: Growth inhibition of human SNB19 cells after 48 hrs by sulforhodamine B assay; conditions: SNB-19, 48 h; for CC50: read-out: LC50 (the source's name); procedure, shortened: as §2
# MDA-MB-435 = assay: Growth inhibition of human MDA-MB-435 cells assessed as cell growth at 10^-4 M after 48 hrs by sulforhodamine B assay; conditions: MDA-MB-435, 48 h, read-out: Activity
# U-251 = assay: Growth inhibition of human U251 cells assessed as cell growth at 10^-5 M after 48 hrs by sulforhodamine B assay; conditions: U-251, 48 h, read-out: Activity
# K562 [12] = assay: Growth inhibition of human K562 cells after 48 hrs by sulforhodamine B assay; conditions: K562, 48 h; for CC50: read-out: LC50 (the source's name)
# Procedure, shortened: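 Five-dose NCI 60 screen at 0.01, 0.1, 1, 10 and 100 µM, 48 h exposure after 24 h preincubation, in RPMI 1640 with 5% FBS and 2 mM glutamine. Fixed with TCA (10% final for adherent cells, 16% for suspension cells), stained with SRB, A515 read. Percent growth uses time-zero (Tz), control and treated plates. GI50, TGI and LC50 are read from the dose-response curves.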
# Malme-3M = assay: Growth inhibition of human MALME-3M cells assessed as cell growth at 10^-4 M after 48 hrs by sulforhodamine B assay; conditions: read-out: Activity
# HOP-62 = assay: Growth inhibition of human HOP62 cells assessed as cell growth at 10^-6 M after 48 hrs by sulforhodamine B assay; conditions: HOP-62, 48 h, read-out: Activity; procedure, shortened: as §3
# SF-539 = assay: Growth inhibition of human SF539 cells assessed as cell growth at 10^-6 M after 48 hrs by sulforhodamine B assay; conditions: SF-539, 48 h, read-out: Activity
# NCI-H322M = assay: Growth inhibition of human NCI-H322M cells assessed as cell growth at 10^-8 M after 48 hrs by sulforhodamine B assay; conditions: read-out: Activity
# RPMI-8226 [13] = assay: Growth inhibition of human RPMI8226 cells assessed as cell growth at 10^-6 M after 48 hrs by sulforhodamine B assay; conditions: RPMI-8226, 48 h, read-out: Activity
# NCI-H522 = assay: Growth inhibition of human NCI-H522 cells assessed as cell growth at 10^-8 M after 48 hrs by sulforhodamine B assay; conditions: NCI-H522, 48 h, read-out: Activity
smiles,measurement,setting,value
O=S(=O)(Nc1ccccn1)c1ccc2nc(-c3ccccc3)c(-c3ccccc3)nc2c1,growth at 1 µM,UACC-62,75%
same,growth at 1 µM,CAKI-1,102%
same,growth at 0.01 µM,SNB-19 [1],100%
same,TGI,SK-MEL-28 [2],> 100 µM
same,CC50,SK-MEL-28 [2],> 100 µM
same,growth at 1 µM,SK-MEL-28 [3],96%
same,growth at 0.1 µM,UO-31 [4],88%
same,growth at 0.01 µM,HT-29 [5],102%
same,growth at 100 µM,A498,49%
same,TGI,SW-620,> 100 µM
same,CC50,SW-620,> 100 µM
same,growth at 1 µM,K562 [6],82%
same,growth at 1 µM,SF-268,99%
same,growth at 0.1 µM,RPMI-8226 [7],104%
same,growth at 0.01 µM,[8],93%
same,growth at 0.1 µM,HT-29 [9],97%
same,growth at 100 µM,OVCAR-4,21%
same,growth at 100 µM,OVCAR-3,45%
same,growth at 1 µM,UO-31 [10],85%
same,growth at 1 µM,NCI-H23,79%
same,TGI,SNB-19 [11],> 100 µM
same,CC50,SNB-19 [11],> 100 µM
same,growth at 100 µM,MDA-MB-435,76%
same,growth at 10 µM,U-251,2%
same,GI50,K562 [12],2.72 µM
same,TGI,K562 [12],> 100 µM
same,CC50,K562 [12],> 100 µM
same,growth at 100 µM,Malme-3M,97%
same,growth at 1 µM,HOP-62,115%
same,growth at 1 µM,SF-539,96%
same,growth at 0.01 µM,NCI-H322M,96%
same,growth at 1 µM,RPMI-8226 [13],55%
same,growth at 0.01 µM,NCI-H522,89%
O=S(=O)(Nc1ccc(Cl)cc1)c1ccc2nc(-c3ccccc3)c(-c3ccccc3)nc2c1,growth at 1 µM,UACC-62,76%
same,growth at 1 µM,CAKI-1,89%
same,growth at 0.01 µM,SNB-19 [1],100%
same,TGI,SK-MEL-28 [2],> 100 µM
same,CC50,SK-MEL-28 [2],> 100 µM
same,growth at 1 µM,SK-MEL-28 [3],91%
same,growth at 0.1 µM,UO-31 [4],89%
same,growth at 0.01 µM,HT-29 [5],100%
same,growth at 100 µM,A498,61%
same,TGI,SW-620,> 100 µM
same,CC50,SW-620,> 100 µM
same,growth at 1 µM,K562 [6],95%
same,growth at 1 µM,SF-268,93%
same,growth at 0.1 µM,RPMI-8226 [7],101%
same,growth at 0.01 µM,[8],84%
same,growth at 0.1 µM,HT-29 [9],100%
same,growth at 100 µM,OVCAR-4,52%
same,growth at 100 µM,OVCAR-3,65%
same,growth at 1 µM,UO-31 [10],90%
same,growth at 1 µM,NCI-H23,85%
same,TGI,SNB-19 [11],> 100 µM
same,CC50,SNB-19 [11],> 100 µM
same,growth at 100 µM,MDA-MB-435,76%
same,growth at 10 µM,U-251,-5%
same,TGI,K562 [12],> 100 µM
same,CC50,K562 [12],> 100 µM
same,growth at 100 µM,Malme-3M,108%
same,growth at 1 µM,HOP-62,105%
same,growth at 1 µM,SF-539,101%
same,growth at 0.01 µM,NCI-H322M,93%
same,growth at 1 µM,RPMI-8226 [13],68%
same,growth at 0.01 µM,NCI-H522,93%
